Experimental data taken from ChEMBL document CHEMBL4622973, “Discovery of Potent Small-Molecule SIRT6 Activators: Structure-Activity Relationship and Anti-Pancreatic Ductal Adenocarcinoma Activity” (J Med Chem, 2020).
Activity calls are given as the source filed them. The calls are words filed in the database; no cut-off is given here.

Columns and labels:
[1] = biological target: T1, NAD-dependent protein deacylase sirtuin-6 (Homo sapiens, UniProt Q8N6T7); experiment: Activation of N-terminal his-tagged human SIRT6 expressed in Escherichia coli M15 [pREP4] assessed as increase in deacetylation activity incubated for 2 hrs using Ac-RYQK(Myr)-AMC substrate by FDL assay relative to control
[2] = biological target: T1, NAD-dependent protein deacylase sirtuin-6; experiment: Binding affinity to N-terminal his-tagged human SIRT6 expressed in Escherichia coli M15 [pREP4] assessed as change in melting temperature at 20 uM by SYPRO orange dye based DSF assay
[3] = biological target: T1, NAD-dependent protein deacylase sirtuin-6; experiment: Binding affinity to N-terminal his-tagged human SIRT6 expressed in Escherichia coli M15 [pREP4] by ITC assay
Outline: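 ITC at 25 °C in 20 mM HEPES pH 7.5, 100 mM NaCl, 2 mM DTT. SIRT6 (400 µM) injected into a cell holding activator (80 µM). Kd derived from the binding isotherm.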

[4] = species on record: Homo sapiens; experiment: Antiproliferative activity against human OCUT-2C cells assessed as reduction in cell viability incubated for 72 hrs by MTT assay; type: functional, cell-based
[5] = tested on: NCI-H526; experiment: Antiproliferative activity against human NCI-H526 cells assessed as reduction in cell viability incubated for 72 hrs by MTT assay; type: functional, cell-based
[6] = tested on: PANC-1; experiment: Inhibition of colony formation in human PANC1 cells incubated for 9 to 18 days by crystal violet staining based assay; type: functional, cell-based
Outline: (§1)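 Cells are seeded per well at the line-specific density: BXPC-3 750, PANC-1 500, AsPC-1 2200, MIAPaCa-2 500. Compound at several concentrations is added after 24 h. Incubation runs 9–18 days (BXPC-3 18 days, PANC-1 14 days). Cells are then fixed with 4% paraformaldehyde and stained with crystal violet, and colonies of more than 50 cells are counted.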

[7] = tested on: MIA PaCa-2; experiment: Inhibition of colony formation in human MIAPaCa2 cells incubated for 9 to 18 days by crystal violet staining based assay; type: functional, cell-based; outline: as §1
[8] = tested on: BXPC-3; experiment: Inhibition of cell migration of human BxPC3 cells at 10 umol/L incubated for 24 hrs by inverted microscopy relative to control; type: functional; conditions: BXPC-3, 24 h
Outline: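 PDAC cells are grown to a confluent monolayer at 37 °C in 5% CO2. The monolayer is scratched with a 200 μL pipette tip to make a gap of constant width, then washed with PBS. Cells are exposed to a range of compound concentrations. They are imaged by inverted microscope after 24 h. Migrated cells are counted by hand, and inhibition is expressed relative to untreated wells (100%).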

[9] = biological target: T1, NAD-dependent protein deacylase sirtuin-6; experiment: Binding affinity to SIRT6 in human BxPC3 cells assessed as protection of SIRT6 protein from temperature-dependent degradation at 25 uM incubated for 72 hrs by CETSA; type: cell-based; conditions: BXPC-3
Outline: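 Cells treated with compound (25 μM) or DMSO for 72 h, washed, resuspended in PBS with protease inhibitor cocktail, split into aliquots heated 3 min at a temperature gradient. Lysed by three freeze–thaw cycles, centrifuged at 4 °C for 15 min; soluble SIRT6 in supernatant detected by western blot. Triplicate.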

[10] = biological target: T1, NAD-dependent protein deacylase sirtuin-6; experiment: […] in human PANC1 cells assessed as reduction in H3K18ac levels incubated for 72 hrs by Western blot analysis; type: cell-based; conditions: PANC-1
Outline: (§2)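 Cells incubated 72 h with various compound concentrations; whole-cell RIPA lysates with protease inhibitors, BCA-normalised, separated on 12% SDS-PAGE, transferred to PVDF, blocked in 5% milk or BSA. Probed 10 h at 4 °C with antibodies to SIRT6, acetyl-H3K9/K18/K56, total H3, Lin28b, Myc, IGF2BP3, β-actin; HRP secondary, chemiluminescent detection.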

[11] = biological target: T1, NAD-dependent protein deacylase sirtuin-6; experiment: […] in human PANC1 cells assessed as reduction in H3K56ac levels incubated for 72 hrs by Western blot analysis; type: cell-based; conditions: PANC-1; outline: as §2
[12] = biological target: T1, NAD-dependent protein deacylase sirtuin-6; experiment: […] in human PANC1 cells assessed as reduction in IGF2BP3 expression levels at 25 uM incubated for 72 hrs by Western blot analysis; type: cell-based; conditions: PANC-1; outline: as §2
[13] = tested on: PANC-1; experiment: Antitumor activity against human PANC1 cells xenografted in BALB/c nude mouse assessed as inhibition of tumor growth at 150 mg/kg/day, po for 30 days relative to control; type: functional; conditions: PANC-1, po, 720 h, read-out: TGI
Outline: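 Female BALB/c nude mice, 6-8 weeks old, injected subcutaneously in the right flank with 5×10^6–1×10^7 PANC-1 cells. At 130-150 mm³, mice randomized into 4 groups (n = 6) and dosed orally once daily for 30 days against vehicle. Tumor volume followed over time. Inhibition rate assessed against control.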

[14] = Tmax in Sprague-Dawley rat at 10 mg/kg, po after 0.083 to 24 hrs by LC-MS/MS analysis; type: ADME, organism-based; conditions: in vivo
Outline: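 Male Sprague-Dawley rats, 6–8 weeks old, received a single dose of 10 mg/kg p.o. or 2 mg/kg i.v. The vehicle was 5% DMSO, 10% Solutol and 85% saline at pH 7. Blood was taken by cardiac puncture at 0.083–24 h (p.o.) or 0.25–24 h (i.v.), and plasma was measured by LC-MS/MS. Values are mean ± SD, n = 3.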

[15] = Cmax in Sprague-Dawley rat at 10 mg/kg, po after 0.083 to 24 hrs by LC-MS/MS analysis; type: ADME, organism-based; parameters: dose 10 mg/kg, route oral; conditions: in vivo
Outline: (§3)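 Male Sprague-Dawley rats, 6-8 weeks old. Dosing solution of 10 (PO) or 2 (IV) mg/mL in 5% DMSO, 10% Solutol and 85% saline, pH 7. Blood taken by cardiac puncture at 0.083–24 h (PO) or 0.25–24 h (IV). Plasma levels measured by LC-MS/MS. Values are mean ± SD, n = 3.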

[16] = AUC (0 to infinity) in Sprague-Dawley rat at 10 mg/kg, po after 0.083 to 24 hrs by LC-MS/MS analysis; type: ADME, organism-based; parameters: dose 10 mg/kg, time infinity, route oral; conditions: in vivo; outline: as §3
[17] = Clearance in Sprague-Dawley rat at 2 mg/kg, iv after 0.25 to 24 hrs by LC-MS/MS analysis; type: ADME, organism-based; conditions: in vivo; outline: as §3
[18] = Cmax in Sprague-Dawley rat at 2 mg/kg, iv after 0.25 to 24 hrs by LC-MS/MS analysis; type: ADME, organism-based; parameters: dose 2 mg/kg, route intravenous; conditions: in vivo; outline: as §3
[19] = AUC (0 to infinity) in Sprague-Dawley rat at 2 mg/kg, iv after 0.25 to 24 hrs by LC-MS/MS analysis; type: ADME, organism-based; parameters: dose 2 mg/kg, route intravenous, time infinity; conditions: in vivo; outline: as §3
[20] = biological target: NAD-dependent protein deacetylase sirtuin-2 (Homo sapiens, UniProt Q8IXJ6); experiment: Inhibition of SIRT2 (unknown origin) by FDL assay
Outline: (§4)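 Selectivity testing by FDL assay at concentrations up to 200 µM. SIRT1-2 assays run by an outside contract provider. Values reported as IC50.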

[21] = biological target: Histone deacetylase 3 (Homo sapiens, UniProt O15379); experiment: Inhibition of HDAC3 (unknown origin) by FDL assay; outline: as §4
[22] = biological target: Histone deacetylase 9 (Homo sapiens, UniProt Q9UKV0); experiment: Inhibition of HDAC9 (unknown origin) by FDL assay; outline: as §4
[23] = biological target: Polyamine deacetylase HDAC10 (Homo sapiens, UniProt Q969S8); experiment: Inhibition of HDAC10 (unknown origin) by FDL assay; outline: as §4
[24] = biological target: Histone deacetylase 11 (Homo sapiens, UniProt Q96DB2); experiment: Inhibition of HDAC11 (unknown origin) by FDL assay; outline: as §4
Sequence of Histone deacetylase 11 (Q96DB2 whole entry): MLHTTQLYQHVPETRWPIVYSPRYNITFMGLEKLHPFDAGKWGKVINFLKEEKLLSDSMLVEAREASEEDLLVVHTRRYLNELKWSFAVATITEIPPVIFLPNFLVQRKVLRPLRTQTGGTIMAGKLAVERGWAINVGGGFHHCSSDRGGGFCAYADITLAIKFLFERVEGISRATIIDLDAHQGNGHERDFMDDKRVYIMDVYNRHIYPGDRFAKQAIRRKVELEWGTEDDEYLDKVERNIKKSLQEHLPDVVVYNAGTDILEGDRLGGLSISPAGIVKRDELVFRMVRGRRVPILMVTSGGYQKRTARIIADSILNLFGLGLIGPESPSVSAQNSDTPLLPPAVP

T1 sequence (Q8N6T7 whole entry): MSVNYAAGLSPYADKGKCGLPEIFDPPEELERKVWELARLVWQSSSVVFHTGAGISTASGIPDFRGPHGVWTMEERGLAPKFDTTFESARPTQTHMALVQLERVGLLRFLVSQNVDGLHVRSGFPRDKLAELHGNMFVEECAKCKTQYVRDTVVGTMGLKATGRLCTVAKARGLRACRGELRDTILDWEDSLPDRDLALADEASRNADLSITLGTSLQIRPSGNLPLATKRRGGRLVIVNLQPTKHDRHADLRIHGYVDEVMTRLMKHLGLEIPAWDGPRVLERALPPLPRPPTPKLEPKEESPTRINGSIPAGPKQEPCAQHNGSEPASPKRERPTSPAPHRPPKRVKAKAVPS
Sequence of Histone deacetylase 9 (Q9UKV0 whole entry): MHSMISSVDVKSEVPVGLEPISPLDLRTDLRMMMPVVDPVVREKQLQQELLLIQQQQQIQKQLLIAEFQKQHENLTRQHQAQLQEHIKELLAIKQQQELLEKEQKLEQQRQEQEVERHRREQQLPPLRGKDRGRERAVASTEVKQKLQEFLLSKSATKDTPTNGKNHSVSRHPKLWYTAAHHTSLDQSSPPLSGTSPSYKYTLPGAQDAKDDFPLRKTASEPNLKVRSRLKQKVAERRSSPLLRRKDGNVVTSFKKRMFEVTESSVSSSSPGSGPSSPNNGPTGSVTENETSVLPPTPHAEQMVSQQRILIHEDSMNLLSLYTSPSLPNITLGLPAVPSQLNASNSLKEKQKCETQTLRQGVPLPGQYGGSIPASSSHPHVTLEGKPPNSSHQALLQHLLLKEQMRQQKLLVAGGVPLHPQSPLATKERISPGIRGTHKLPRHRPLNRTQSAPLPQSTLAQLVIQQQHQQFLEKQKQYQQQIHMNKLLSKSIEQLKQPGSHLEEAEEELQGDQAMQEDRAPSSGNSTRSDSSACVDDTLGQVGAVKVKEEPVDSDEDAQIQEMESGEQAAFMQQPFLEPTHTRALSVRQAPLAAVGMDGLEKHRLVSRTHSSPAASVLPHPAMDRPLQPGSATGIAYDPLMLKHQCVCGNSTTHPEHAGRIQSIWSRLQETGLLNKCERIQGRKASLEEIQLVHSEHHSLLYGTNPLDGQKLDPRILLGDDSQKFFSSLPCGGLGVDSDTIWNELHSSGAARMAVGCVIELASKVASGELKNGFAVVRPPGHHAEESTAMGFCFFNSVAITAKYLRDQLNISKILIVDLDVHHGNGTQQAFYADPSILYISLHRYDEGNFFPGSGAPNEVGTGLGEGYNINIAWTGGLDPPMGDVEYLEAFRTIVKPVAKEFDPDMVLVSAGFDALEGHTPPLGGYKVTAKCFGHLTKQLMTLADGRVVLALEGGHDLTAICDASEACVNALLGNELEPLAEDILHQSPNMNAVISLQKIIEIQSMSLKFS
Sequence of Histone deacetylase 3 (O15379 whole entry): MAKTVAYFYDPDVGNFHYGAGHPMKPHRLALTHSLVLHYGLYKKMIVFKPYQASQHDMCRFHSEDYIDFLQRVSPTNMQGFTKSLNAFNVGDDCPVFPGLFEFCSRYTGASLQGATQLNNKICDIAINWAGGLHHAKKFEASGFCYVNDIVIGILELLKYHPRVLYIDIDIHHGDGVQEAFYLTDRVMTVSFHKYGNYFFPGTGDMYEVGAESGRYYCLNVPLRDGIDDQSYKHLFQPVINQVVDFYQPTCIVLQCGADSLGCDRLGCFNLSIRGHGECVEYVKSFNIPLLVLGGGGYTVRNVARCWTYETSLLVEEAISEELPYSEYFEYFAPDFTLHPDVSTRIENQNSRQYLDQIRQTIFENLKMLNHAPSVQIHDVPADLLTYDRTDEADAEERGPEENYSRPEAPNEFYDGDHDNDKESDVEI
Sequence of NAD-dependent protein deacetylase sirtuin-2 (Q8IXJ6 whole entry): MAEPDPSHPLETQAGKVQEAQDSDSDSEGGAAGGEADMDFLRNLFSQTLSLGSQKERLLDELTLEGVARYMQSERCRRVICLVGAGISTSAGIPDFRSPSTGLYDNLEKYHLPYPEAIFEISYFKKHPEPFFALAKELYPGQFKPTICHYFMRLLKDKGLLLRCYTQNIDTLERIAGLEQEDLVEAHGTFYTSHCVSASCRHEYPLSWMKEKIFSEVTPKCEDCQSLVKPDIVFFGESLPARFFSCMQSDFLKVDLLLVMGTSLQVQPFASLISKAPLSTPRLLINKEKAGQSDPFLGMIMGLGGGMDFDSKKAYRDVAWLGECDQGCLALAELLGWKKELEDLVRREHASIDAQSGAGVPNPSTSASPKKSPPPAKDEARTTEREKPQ
Sequence of Polyamine deacetylase HDAC10 (Q969S8 whole entry): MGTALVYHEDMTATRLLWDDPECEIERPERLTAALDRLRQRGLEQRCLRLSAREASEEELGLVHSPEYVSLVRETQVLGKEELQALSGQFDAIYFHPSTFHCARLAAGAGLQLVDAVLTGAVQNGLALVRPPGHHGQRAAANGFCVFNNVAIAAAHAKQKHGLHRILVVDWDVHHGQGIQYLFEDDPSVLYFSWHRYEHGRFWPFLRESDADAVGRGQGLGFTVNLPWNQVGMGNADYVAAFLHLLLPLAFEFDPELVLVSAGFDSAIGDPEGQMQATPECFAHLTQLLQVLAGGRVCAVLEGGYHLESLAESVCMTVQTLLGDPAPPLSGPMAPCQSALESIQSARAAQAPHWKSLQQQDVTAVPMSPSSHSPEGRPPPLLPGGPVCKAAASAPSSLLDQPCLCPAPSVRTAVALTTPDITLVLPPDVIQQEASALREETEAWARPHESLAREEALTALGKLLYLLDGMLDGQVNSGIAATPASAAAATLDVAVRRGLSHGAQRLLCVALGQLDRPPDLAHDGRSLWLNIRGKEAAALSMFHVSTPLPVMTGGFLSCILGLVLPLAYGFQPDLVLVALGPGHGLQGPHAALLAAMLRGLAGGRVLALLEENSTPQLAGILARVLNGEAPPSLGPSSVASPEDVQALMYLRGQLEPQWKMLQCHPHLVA

EC1.5 [1]: 0.49 µM | EC50 [1]: 5.49 µM | ΔTm [2]: 1.01 °C | Kd [3]: 8.85 µM | Activity [9]: Active | inhibition [10]: Dose-dependent effect | inhibition [11]: Dose-dependent effect | inhibition [12]: Active | Tmax [14]: 2 h | Cmax [15]: 98.5 ng/mL | AUC [16]: 755.57 ng·mL·h | CL [17]: 10 mL/min/kg | Cmax [18]: 5120 ng/mL | AUC [19]: 3381.49 ng·mL·h | IC50 [20]: > 200 µM | IC50 [21]: > 200 µM | IC50 [22]: > 200 µM | IC50 [23]: > 200 µM | IC50 [24]: > 200 µM
Compound: O=C(NC(c1ccccc1)c1ccccc1)c1cc(-c2cc3ccccc3o2)nc2ccccc12
Activity [4]: Active | Activity [5]: Active | inhibition [6]: Dose-dependent effect | inhibition [7]: Dose-dependent effect | inhibition at 10 µM [8]: 70% | inhibition in vivo at 150 mg/kg/day [13]: 90.2%
